For experiment [1], the target named is Mu-type opioid receptor (Rattus norvegicus, UniProt P33535). The experiment can be described thus: Displacement of [3H]DAMGO from mu opioid receptor in rat brain by liquid scintillation counting. Format: tissue-based. In general terms: In a radioligand displacement assay an active substance lowers the binding of a labelled ligand.
In experiment [2] the target is Kappa-type opioid receptor (Cavia porcellus, UniProt P41144). The experiment is described as follows: Displacement of [3H]U69593 from guinea pig kappa opioid receptor by liquid scintillation counting. A digest of the protocol:
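Receptor membrane suspension incubated with 3 nM [3H]U69,593 as the tritiated competitor. Unlabeled U50,488 served as the kappa standard: it generated a standard curve on every plate and defined nonspecific binding. IC50 values came from dose-response testing.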

Experiment [3] addresses Delta-type opioid receptor (Rattus norvegicus, UniProt P33533). The experiment is described as follows: Displacement of [3H]DSLET from delta opioid receptor in rat brain by liquid scintillation counting. The experiment is classed as tissue-based.

Each structure is given as a SMILES string. A value given as a limit tells only on which side of the number the result lay.

Mu-type opioid receptor, sequence (P33535 whole entry): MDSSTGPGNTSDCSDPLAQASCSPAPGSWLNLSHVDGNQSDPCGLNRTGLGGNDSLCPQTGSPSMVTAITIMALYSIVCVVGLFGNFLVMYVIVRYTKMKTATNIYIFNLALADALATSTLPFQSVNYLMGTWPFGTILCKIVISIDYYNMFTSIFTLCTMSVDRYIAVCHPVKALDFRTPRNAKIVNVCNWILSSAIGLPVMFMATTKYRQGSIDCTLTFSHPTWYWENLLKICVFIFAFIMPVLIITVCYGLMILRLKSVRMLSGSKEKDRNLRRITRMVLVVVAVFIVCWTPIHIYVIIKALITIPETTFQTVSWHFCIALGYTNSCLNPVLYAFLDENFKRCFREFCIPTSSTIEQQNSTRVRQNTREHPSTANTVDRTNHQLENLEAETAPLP
Delta-type opioid receptor, sequence (P33533 whole entry): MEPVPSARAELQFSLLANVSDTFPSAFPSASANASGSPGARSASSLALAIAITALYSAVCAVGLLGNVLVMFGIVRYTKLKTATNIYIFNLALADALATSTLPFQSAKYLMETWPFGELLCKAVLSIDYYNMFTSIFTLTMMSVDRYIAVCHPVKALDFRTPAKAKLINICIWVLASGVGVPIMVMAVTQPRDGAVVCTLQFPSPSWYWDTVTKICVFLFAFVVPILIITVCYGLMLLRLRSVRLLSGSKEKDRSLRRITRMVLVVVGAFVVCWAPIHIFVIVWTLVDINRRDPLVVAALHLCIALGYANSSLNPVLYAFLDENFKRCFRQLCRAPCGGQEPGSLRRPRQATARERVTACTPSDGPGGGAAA
Kappa-type opioid receptor, sequence (P41144 whole entry): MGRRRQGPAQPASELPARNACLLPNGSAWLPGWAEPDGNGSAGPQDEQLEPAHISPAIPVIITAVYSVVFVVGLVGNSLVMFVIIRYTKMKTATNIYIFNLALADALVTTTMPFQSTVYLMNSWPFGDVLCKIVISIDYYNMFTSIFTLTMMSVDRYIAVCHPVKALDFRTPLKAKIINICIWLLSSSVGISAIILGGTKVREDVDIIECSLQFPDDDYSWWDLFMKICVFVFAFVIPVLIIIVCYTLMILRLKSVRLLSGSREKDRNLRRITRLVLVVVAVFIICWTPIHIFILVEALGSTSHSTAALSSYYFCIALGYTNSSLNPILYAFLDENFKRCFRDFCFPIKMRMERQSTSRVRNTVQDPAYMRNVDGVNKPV

For orientation: IC50 means the concentration needed to halve the response being measured. A lower IC50 goes with higher potency. As to `CCC[C@H](CNC)NC[C@@H](CCC)NCCC1CC2CCC1C2` (stereo partly specified), the IC50 in experiment [1] was more than 1000 nM; in experiment [2] it was more than 1000 nM; in experiment [3] it was more than 10000 nM.
For the compound `CNC[C@H](Cc1ccc(O)cc1)N1CCN(CCc2cccc(C)c2)[C@@H](C(C)C)C1`, the IC50 in experiment [1] was 206 nM; in experiment [2], more than 1000 nM; in experiment [3], more than 10000 nM.
On to `CNC[C@H](Cc1ccc(O)cc1)N1CCN(CCC2CC3CCC2C3)[C@@H](C(C)C)C1` (stereo partly specified), for which the IC50 in experiment [1] was 223 nM; in experiment [2] it was 374 nM; in experiment [3], more than 10000 nM.
For `CNC[C@@H](Cc1ccc(O)cc1)N1CCN(CCCC2CCCCC2)[C@H](C(C)C)C1`, the values for the IC50 in experiment [1], in experiment [2] and in experiment [3] were 920 nM, 654 nM and more than 10000 nM, respectively.
In the case of `CCCC[C@H](CNCc1ccccc1)N1CCN(CC2CCCCCC2)[C@H](Cc2ccc(O)cc2)C1`, the IC50 in experiment [1] was more than 1000 nM; in experiment [2], 161 nM; in experiment [3] it was more than 10000 nM.
Consider `CC(C)[C@@H]1CN([C@@H](CNCc2ccccc2)C(C)C)CCN1CCc1ccccc1`, for which the IC50 was more than 1000 nM in experiment [1], more than 1000 nM in experiment [2] and more than 10000 nM in experiment [3].
In the case of `CCC[C@H](CNC)NC[C@H](Cc1ccc(O)cc1)NCC1CCC(C)CC1` (stereo partly specified), the IC50 was 225 nM in experiment [1], 1750 nM in experiment [2] and more than 10000 nM in experiment [3].
On the same counts, the results for `CC(C)[C@@H]1CN([C@@H](CNCc2ccccc2)C(C)C)CCN1CCC1CCCC1` are more than 1000 nM, more than 1000 nM and more than 10000 nM.
On the same counts, the results for `CC(C)[C@H](CNCc1ccccc1)N1CCN(CCC2CC3CCC2C3)[C@@H](Cc2ccccc2)C1` (stereo partly specified) are more than 1000 nM, more than 1000 nM and more than 10000 nM.
Turning to `CC(C)CCN1CCN([C@@H](CNCc2ccccc2)C(C)C)C[C@H]1C(C)C`, the IC50 is more than 1000 nM in experiment [1], more than 1000 nM in experiment [2] and more than 10000 nM in experiment [3].
As to `CC[C@H](C)[C@@H](CNC)N1CCN(CCCC2CCCCC2)[C@H](C(C)C)C1`, the IC50 is more than 1000 nM in experiment [1], 58 nM in experiment [2] and more than 10000 nM in experiment [3].
On the same counts, the results for `CCC[C@H](CN[C@H](CNC)Cc1ccc(O)cc1)NCCC1CCCC1` are 648 nM, 97 nM and more than 10000 nM.
As for `CCCC[C@H](CNCc1ccccc1)N1CCN(CC(C)C)[C@H](Cc2ccc(O)cc2)C1`, the IC50 was more than 1000 nM in experiment [1], 102 nM in experiment [2] and more than 10000 nM in experiment [3].
On the same counts, the results for `CCC(C)[C@@H](CNC)N1CCN(CCC23CC4CC(CC(C4)C2)C3)[C@H](C(C)C)C1` (stereo partly specified) are more than 1000 nM, 119 nM and more than 10000 nM.
The matching figures for `CCC[C@H](CNC)NC[C@H](Cc1ccc(O)cc1)NCCC1CCCC1`: 240 nM, 766 nM and more than 10000 nM.
Regarding `CNC[C@H](Cc1ccc(O)cc1)N1CCN(CC2CCCCCC2)CC1`, the IC50 in experiment [1] was 152 nM; in experiment [2], 93 nM; in experiment [3] it was more than 10000 nM.
On the same counts, the results for `CC[C@H](C)[C@@H](CNC)N1CCN(CCC2CC3CCC2C3)[C@H](C(C)C)C1` (stereo partly specified) are more than 1000 nM, more than 1000 nM and more than 10000 nM.
Regarding `CCC[C@H](CNC)NC[C@@H](CCC)NCC1CCCCCC1`, the IC50 is more than 1000 nM in experiment [1], more than 1000 nM in experiment [2] and more than 10000 nM in experiment [3].
For `CC(C)[C@H](CNCc1ccccc1)N1CCN(CCC2CCCC2)[C@@H](Cc2ccccc2)C1`, the figures for the half-inhibitory concentration (IC50) in experiment [1], in experiment [2] and in experiment [3] were more than 1000 nM, more than 1000 nM and more than 10000 nM, respectively.
In the case of `CCC[C@H](CNC)NC[C@@H](CCC)NCCC12CC3CC(CC(C3)C1)C2`, the 50% inhibitory concentration (IC50) in experiment [1] was more than 1000 nM; in experiment [2] it was more than 1000 nM; in experiment [3], more than 10000 nM.
For the compound `CNC[C@@H](Cc1ccc(O)cc1)N1CCN(CC2CCCCCC2)[C@@H](C(C)C)C1`, the IC50 in experiment [1] is more than 1000 nM; in experiment [2] it was more than 1000 nM; in experiment [3] it was more than 10000 nM.
For `CNC[C@@H](Cc1ccc(O)cc1)N1CCN(CCCC(C)C)CC1`, the figures for the IC50 in experiment [1], in experiment [2] and in experiment [3] were 471 nM, more than 1000 nM and more than 10000 nM, respectively.
On the same counts, the results for `CNC[C@@H](Cc1ccc(O)cc1)N1CCN(CCC2CC3CCC2C3)CC1` (stereo partly specified) are 92 nM, 476 nM and more than 10000 nM.
The matching figures for `CNC[C@H](Cc1ccc(O)cc1)NC[C@H](Cc1ccc(O)cc1)NCC1CCC(C)CC1` (stereo partly specified): 313 nM, 102 nM and more than 10000 nM.
For `CCC[C@H](CN[C@H](CNC)Cc1ccc(O)cc1)NCC1CCC(C)CC1` (stereo partly specified), the results for the IC50 in experiment [1], in experiment [2] and in experiment [3] were more than 1000 nM, 14 nM and more than 10000 nM, respectively.
The matching figures for `CNC[C@@H](Cc1ccc(O)cc1)N1CCN(CCC2CC3CCC2C3)[C@H](C(C)C)C1` (stereo partly specified): 336 nM, 230 nM and more than 10000 nM.
On to `CNC[C@H](Cc1ccc(O)cc1)NC[C@H](Cc1ccc(O)cc1)NCCC1CCCC1`, for which the figures for the IC50 in experiment [1], in experiment [2] and in experiment [3] were 170 nM, 186 nM and 2880 nM, respectively.
For the compound `CCC[C@H](CN[C@H](CNC)Cc1ccc(O)cc1)NCCC1CC2CCC1C2` (stereo partly specified), the values for the IC50 in experiment [1], in experiment [2] and in experiment [3] were 174 nM, 17 nM and 2100 nM, respectively.
On the same counts, the results for `CCC[C@H](CNC)NC[C@@H](CCC)NCCC1CCCC1` are more than 1000 nM, 102 nM and more than 10000 nM.
The matching figures for `CNC[C@H](Cc1ccc(O)cc1)NC[C@H](Cc1ccc(O)cc1)NCC1CCCCCC1`: 54 nM, 22 nM and more than 10000 nM.
On the same counts, the results for `CNC[C@@H](Cc1ccc(O)cc1)N1CCN(CCC2CC3CCC2C3)[C@@H](C(C)C)C1` (stereo partly specified) are more than 1000 nM, more than 1000 nM and more than 10000 nM.
On to `CCC[C@H](CNC)NC[C@H](Cc1ccc(O)cc1)NCC1CCCCCC1`, for which the IC50 was 107 nM in experiment [1], 439 nM in experiment [2] and more than 10000 nM in experiment [3].
Turning to `CNC[C@H](Cc1ccc(O)cc1)NC[C@H](Cc1ccc(O)cc1)NCCC1CC2CCC1C2` (stereo partly specified), the figures for the IC50 in experiment [1], in experiment [2] and in experiment [3] were 270 nM, 452 nM and more than 10000 nM, respectively.
With `CCC[C@H](CN[C@H](CNC)Cc1ccc(O)cc1)NCCC12CC3CC(CC(C3)C1)C2`, the IC50 is 530 nM in experiment [1], 37 nM in experiment [2] and more than 10000 nM in experiment [3].
For `CNC[C@@H](Cc1ccc(O)cc1)N1CCN(CC2CCCCCC2)CC1`, the IC50 in experiment [1] is 90 nM; in experiment [2] it was 223 nM; in experiment [3], more than 10000 nM.
On the same counts, the results for `CC(C)(C)CCN1CCN([C@@H](CNCc2ccccc2)Cc2ccc(O)cc2)C[C@@H]1Cc1ccc(O)cc1` are more than 1000 nM, 387 nM and 4550 nM.
On the same counts, the results for `CCC[C@H](CNC)NC[C@H](Cc1ccc(O)cc1)NCCC1CC2CCC1C2` (stereo partly specified) are 178 nM, 333 nM and more than 10000 nM.
On to `CNC[C@@H](Cc1ccc(O)cc1)N1CCN(CCCC(C)C)[C@@H](C(C)C)C1`, for which the IC50 in experiment [1] was more than 1000 nM; in experiment [2], more than 1000 nM; in experiment [3] it was more than 10000 nM.
As to `CNC[C@H](Cc1ccc(O)cc1)N1CCN(CCC2CC3CCC2C3)CC1` (stereo partly specified), the IC50 in experiment [1] is 167 nM; in experiment [2], 373 nM; in experiment [3], 1960 nM.
Take `CCC[C@H](CNC)NC[C@@H](CCC)NCC1CCC(C)CC1` (stereo partly specified): the results for the IC50 in experiment [1], in experiment [2] and in experiment [3] were more than 1000 nM, more than 1000 nM and more than 10000 nM, respectively.
On to `CNC[C@@H](Cc1ccc(O)cc1)N1CCN(CCc2cccc(C)c2)[C@@H](C(C)C)C1`, for which the IC50 in experiment [1] is more than 1000 nM; in experiment [2], more than 1000 nM; in experiment [3], more than 10000 nM.
In the case of `CC(C)[C@@H]1CN([C@@H](CNCc2ccccc2)C(C)C)CCN1CCC1CC2CCC1C2` (stereo partly specified), the IC50 in experiment [1] was more than 1000 nM; in experiment [2], more than 1000 nM; in experiment [3], more than 10000 nM.
